How the values were obtained:
[1] = test system: Rattus norvegicus; experiment: Antiinflammatory activity in Wistar rat assessed as inhibition of carrageenan-induced paw edema administered orally at equimolar oral dose relative to 10 mg/kg flurbiprofen measured after 4 hrs of carrageenan challenge; format: functional
In short: (§1)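 Adult Wistar rats of either sex, 150–200 g, n=6 per group, fasted 24 h with water allowed. Dosed orally in 0.5% CMC 1 h before 0.1 ml of 1% carrageenan in saline was injected subplantar into the right hind paw. Paw volume was read by plethysmometer at baseline, 3 h and 4 h. % inhibition = (Vc − Vt)/Vc × 100. ANOVA with Dunnett's test.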

[2] = test system: Rattus norvegicus; experiment: Antiinflammatory activity in Wistar rat assessed as inhibition of carrageenan-induced paw edema administered orally at equimolar oral dose relative to 10 mg/kg flurbiprofen measured after 3 hrs of carrageenan challenge; format: functional; in short: as §1
[3] = test system: Mus musculus; experiment: Analgesic activity in Swiss albino mouse assessed as inhibition of tail withdrawal administered orally at equimolar oral dose relative to 10 mg/kg flurbiprofen after 4 hrs; format: functional
In short: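 Tail immersion in Swiss albino mice of either sex, 25–30 g, n=6 per group, dosed orally as a suspension in 0.5% w/v CMC. The lower 5 cm of the tail was dipped in water held at 55 ± 0.5 °C. Reaction time (s) to tail withdrawal was recorded before dosing and 4 h after, with a 10 s cut-off.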

[4] = test system: Rattus norvegicus; experiment: Gastrointestinal toxicity in rat assessed as gastric mucosal damage severity index administered at equimolar oral dose relative to 30 mg/kg flurbiprofen; format: organism-based, Gastric mucosa; set-up: dose 30 mg/kg, route oral; conditions: in vivo
In short: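 Wistar rats, n=6 per group, food withdrawn 24 h before oral dosing in 0.5% CMC, then given normal diet for 17 h before sacrifice. Stomachs were opened along the greater curvature and scored under a magnifier (0.5 redness to 3.0 for >5 ulcers). Severity index = mean treated score minus mean control score.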

[5] = species: Rattus norvegicus; experiment: Inhibition of lipid peroxidation in rat assessed as malondialdehyde level per 100 mg of tissue; format: functional, organism-based
In short: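 Gastric mucosa taken from the ulcerogenicity rats was scraped, weighed (100 mg) and homogenized in ice-cold 1.15% KCl. SDS, acetate buffer pH 3.5 and 0.8% TBA were added and the mixture heated at 95 °C for 60 min. It was extracted with n-butanol:pyridine (15:1), centrifuged, and the organic layer read at 532 nm. Results given as nmol MDA/100 mg tissue (ε 1.56 × 10⁵ cm⁻¹ M⁻¹).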

[6] = test system: Rattus norvegicus; experiment: Hepatotoxicity in po dosed Wistar albino rat assessed as total protein content administered at equimolar oral dose relative to 10 mg/kg flurbiprofen after 15 days; format: toxicity, organism-based; set-up: dose 10 mg/kg, route oral; conditions: in vivo, 360 h
In short: (§2)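 Wistar albino rats of either sex, 150–200 g, n=6 per group, given oral doses in 0.5% w/v CMC once daily for 15 days; controls received vehicle. Retro-orbital blood was clotted 45 min at room temperature and serum separated by centrifugation at 2500 rpm for 15 min for the biochemical assays. ANOVA with Dunnett's test against control.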

[7] = test system: Rattus norvegicus; experiment: Hepatotoxicity in po dosed Wistar albino rat assessed as serum glutamate oxaloacetate transaminase activity administered at equimolar oral dose relative to 10 mg/kg flurbiprofen after 15 days; format: toxicity, organism-based; set-up: dose 10 mg/kg, route oral; conditions: in vivo, 360 h; in short: as §2
[8] = test system: Rattus norvegicus; experiment: Hepatotoxicity in po dosed Wistar albino rat assessed as total albumin content administered at equimolar oral dose relative to 10 mg/kg flurbiprofen after 15 days; format: toxicity, organism-based; set-up: dose 10 mg/kg, route oral; conditions: in vivo, 360 h; in short: as §2
[9] = test system: Rattus norvegicus; experiment: Hepatotoxicity in po dosed Wistar albino rat assessed as serum glutamate pyruvate transaminase activity administered at equimolar oral dose relative to 10 mg/kg flurbiprofen after 15 days; format: toxicity, organism-based; set-up: dose 10 mg/kg, route oral; conditions: in vivo, 360 h; in short: as §2

Row | SMILES | inhibition in vivo [1] [%] | inhibition in vivo [2] [%] | also measured
1 | Clc1ccc(Nc2nnc(COc3ccc(-c4ccccc4)cc3)s2)cc1 | 54.5 | 52.3 | 
2 | Cc1ccccc1Nc1nnc(COc2ccc(-c3ccccc3)cc2)s1 | 29.5 | 25 | 
3 | CC(C(=O)O)c1ccc(-c2ccccc2)c(F)c1 (configuration not stated) [FLURBIPROFEN] | 79.5 | 75 | inhibition in vivo [3]: 69.5%; UI [4]: 1.666; Activity [5]: 7.51 nmol
4 | Clc1ccc(-c2nnc(COc3ccc(-c4ccccc4)cc3)o2)cc1 | 77.3 | 75 | inhibition in vivo [3]: 16.9%; UI [4]: 1; Activity [5]: 5.88 nmol
5 | Fc1ccc(Nc2nnc(COc3ccc(-c4ccccc4)cc3)s2)cc1 | 29.5 | 27.3 | 
6 | c1ccc(-c2ccc(OCc3nnc(-c4ccccc4)o3)cc2)cc1 | 18.2 | 18.2 | 
7 | CCCCNc1nnc(COc2ccc(-c3ccccc3)cc2)o1 | 15.9 | 15.9 | 
8 | Cc1ccccc1-n1c(S)nnc1COc1ccc(-c2ccccc2)cc1 | 59.1 | 56.8 | 
9 | Fc1ccc(-n2c(S)nnc2COc2ccc(-c3ccccc3)cc2)cc1 | 79.5 | 75 | inhibition in vivo [3]: 30.5%; UI [4]: 0.833; Activity [5]: 5.34 nmol
10 | CCCCNc1nnc(COc2ccc(-c3ccccc3)cc2)s1 | 27.3 | 27.3 | 
11 | Cc1ccc(Nc2nnc(COc3ccc(-c4ccccc4)cc3)s2)c(C)c1 | 56.8 | 56.8 | 
12 | Clc1ccc(OCc2nnc(COc3ccc(-c4ccccc4)cc3)o2)c(Cl)c1 | 29.5 | 29.5 | 
13 | Brc1ccc(Nc2nnc(COc3ccc(-c4ccccc4)cc3)s2)cc1 | 63.6 | 63.6 | 
14 | Cc1ccc(-n2c(S)nnc2COc2ccc(-c3ccccc3)cc2)c(C)c1 | 54.5 | 54.5 | 
15 | Sc1nnc(COc2ccc(-c3ccccc3)cc2)n1-c1ccc(Cl)cc1 | 18.2 | 15.9 | 
16 | Sc1nnc(COc2ccc(-c3ccccc3)cc2)n1-c1ccc(Br)cc1 | 31.8 | 31.8 | 
17 | COc1ccc2cc(C(C)c3nnc(COc4ccc(-c5ccccc5)cc4)o3)ccc2c1 (configuration not stated) | 25 | 25 | 
18 | CCCCn1c(S)nnc1COc1ccc(-c2ccccc2)cc1 | 81.8 | 75 | Activity [6]: 1.82 g/dL; Activity [7]: 138 U/ml; Activity [8]: 0.71 g/dL; inhibition in vivo [3]: 58.2%; UI [4]: 0.666; Activity [9]: 22.67 U/ml; Activity [5]: 5.19 nmol
19 | Fc1ccc(Nc2nnc(COc3ccc(-c4ccccc4)cc3)o2)cc1 | 52.3 | 52.3 | 
20 | Clc1ccccc1-c1nnc(COc2ccc(-c3ccccc3)cc2)o1 | 63.6 | 59.1 | 
21 | Clc1ccc(-c2nnc(COc3ccc(-c4ccccc4)cc3)o2)c(Cl)c1 | 57.6 | 56.1 | 
22 | CC(C)Cc1ccc(C(C)c2nnc(COc3ccc(-c4ccccc4)cc3)o2)cc1 (configuration not stated) | 79.5 | 77.3 | Activity [6]: 1.92 g/dL; Activity [7]: 141.09 U/ml; Activity [8]: 1.72 g/dL; inhibition in vivo [3]: 72.8%; UI [4]: 0.75; Activity [9]: 29.17 U/ml; Activity [5]: 5.28 nmol

From ChEMBL document CHEMBL1154475, “1,3,4-Oxadiazole/thiadiazole and 1,2,4-triazole derivatives of biphenyl-4-yloxy acetic acid: synthesis and preliminary evaluation of biological properties” (Eur J Med Chem, 2008)
